# According to ChEMBL document CHEMBL1156191, “Characterization of the pharmacophore properties of novel selective estrogen receptor downregulators (SERDs)” (J Med Chem, 2010):
# Active and inactive are the calls of the source. No cut-off for these calls is given here.
# How the values were obtained:
# MCF7 [1] = assay: Down regulation of ERalpha expression in human MCF7 cell insoluble fraction at 1 uM after 16 hrs by Western blotting; type: functional, cell-based
# How it was run: (§1)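 MCF-7 cells steroid-depleted five days in phenol red-free medium with 5% charcoal-dextran-treated calf serum, grown to ~80% confluency, then given 1 μM compound or 0.1% EtOH vehicle for 16 h. Cytoplasmic, nuclear, matrix and insoluble fractions or whole-cell lysate prepared. Western blot with anti-ERα (F10) and infrared detection; Sp1 serves as loading reference.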
# MCF7 [2] = assay: Down regulation of ERalpha expression in human MCF7 cell matrix fraction at 1 uM after 16 hrs by Western blotting; type: functional, cell-based; how it was run: as §1
# MCF7 [3] = assay: Down regulation of ERalpha expression in human MCF7 cell cytoplasmic fraction at 1 uM after 16 hrs by Western blotting; type: functional, cell-based; how it was run: as §1
# MCF7 [4] = assay: Down regulation of ERalpha expression in human MCF7 cell whole cell extract at 1 uM after 16 hrs by Western blotting; type: functional, cell-based; how it was run: as §1
# MCF7 [5] = assay: Down regulation of ERalpha expression in human MCF7 cell nuclear fraction at 1 uM after 16 hrs by Western blotting; type: functional, cell-based; how it was run: as §1
# [6] = biological target: T1, Estrogen receptor (Homo sapiens) (UniProt P03372); assay: Displacement of [3H]estradiol from full-length human estrogen receptor alpha assessed as relative binding affinity by radiometric assay relative to estradiol
# T1 sequence (whole entry): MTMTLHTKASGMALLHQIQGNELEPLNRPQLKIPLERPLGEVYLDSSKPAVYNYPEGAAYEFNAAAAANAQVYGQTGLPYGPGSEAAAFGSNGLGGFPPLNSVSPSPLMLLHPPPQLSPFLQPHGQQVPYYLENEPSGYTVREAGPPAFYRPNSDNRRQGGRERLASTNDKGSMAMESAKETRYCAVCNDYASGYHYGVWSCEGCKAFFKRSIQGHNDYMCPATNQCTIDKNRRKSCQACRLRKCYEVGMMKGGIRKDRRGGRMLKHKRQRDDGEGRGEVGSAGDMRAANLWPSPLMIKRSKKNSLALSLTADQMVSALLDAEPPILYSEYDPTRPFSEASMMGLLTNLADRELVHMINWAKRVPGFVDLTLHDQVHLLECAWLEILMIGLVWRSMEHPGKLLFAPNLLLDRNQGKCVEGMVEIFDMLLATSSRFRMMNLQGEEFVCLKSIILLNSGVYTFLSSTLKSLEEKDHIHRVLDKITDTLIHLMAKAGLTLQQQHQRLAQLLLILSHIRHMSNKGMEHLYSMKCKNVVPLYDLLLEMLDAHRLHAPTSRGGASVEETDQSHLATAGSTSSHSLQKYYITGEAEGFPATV
# [7] = biological target: Estrogen receptor beta (Homo sapiens) (UniProt Q92731); assay: Displacement of [3H]estradiol from full-length human estrogen receptor beta assessed as relative binding affinity by radiometric assay relative to estradiol
# Homo sapiens = organism: Homo sapiens; assay: Ratio of relative binding affinity for human ERbeta to relative binding affinity for human ERalpha
# MCF7 [8] = assay: Down regulation of ERalpha expression in human MCF7 cell matrix fraction at 1 uM treated 16 hrs before estradiol challenge measured after 4 hrs by Western blotting in presence of 1 nM estradiol; type: functional, cell-based
# How it was run: (§2)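 Steroid-depleted MCF-7 cells (5 d, 5% charcoal-dextran calf serum, phenol red-free medium) exposed 16 h to 1 μM compound, then 1 nM estradiol added for 4 h before fractionation into cytoplasmic, nuclear, matrix, insoluble or whole-cell extracts. ERα detected by Western blot with F10 antibody; Sp1 used as loading reference.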
# MCF7 [9] = assay: Down regulation of ERalpha expression in human MCF7 cell nuclear fraction at 1 uM treated 16 hrs before estradiol challenge measured after 4 hrs by Western blotting in presence of 1 nM estradiol; type: functional, cell-based; how it was run: as §2
# [10] = biological target: T1, Estrogen receptor (Homo sapiens); assay: Effect on ERalpha-mediated transcriptional activity in human MCF7 cells assessed as reduction of estradiol-induced activation of carbonic anhydrase 12 mRNA expression at 1 uM treated 16 hrs before estradiol challenge measured after 4 hrs by RT-PCR analysis; type: cell-based
# How it was run: (§3)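 MCF-7 cells steroid-depleted seven days in phenol red-free medium with 5% charcoal-dextran calf serum, grown to ~80% confluency, then given 1 μM compound 16 h followed by 0.1% ethanol vehicle or 1 nM estradiol for 4 h. Total RNA reverse transcribed and target mRNA quantified by real-time PCR. Repeated-measures one-way ANOVA with Tukey test.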
# MCF7 [11] = assay: Down regulation of ERalpha expression in human MCF7 cell insoluble fraction at 1 uM treated 16 hrs before estradiol challenge measured after 4 hrs by Western blotting in presence of 1 nM estradiol; type: functional, cell-based; how it was run: as §2
# MCF7 [12] = assay: Down regulation of ERalpha expression in human MCF7 cell whole cell extract at 1 uM treated 16 hrs before estradiol challenge measured after 4 hrs by Western blotting in presence of 1 nM estradiol; type: functional, cell-based; how it was run: as §2
# [13] = biological target: T1, Estrogen receptor (Homo sapiens); assay: Effect on ERalpha-mediated transcriptional activity in human MCF7 cells assessed as reduction of estradiol-induced activation of pS2 mRNA expression at 1 uM treated 16 hrs before estradiol challenge measured after 4 hrs by RT-PCR analysis; type: cell-based; how it was run: as §3
# MCF7 [14] = assay: Down regulation of ERalpha expression in human MCF7 cell cytoplasmic fraction at 1 uM treated 16 hrs before estradiol challenge measured after 4 hrs by Western blotting in presence of 1 nM estradiol; type: functional, cell-based; how it was run: as §2
# [15] = biological target: T1, Estrogen receptor (Homo sapiens); assay: Effect on ERalpha-mediated transcriptional activity in human MCF7 cells assessed as reduction of estradiol-induced activation of progesterone receptor mRNA expression at 1 uM treated 16 hrs before estradiol challenge measured after 4 hrs by RT-PCR analysis; type: cell-based; how it was run: as §3
# Estrogen receptor beta (Homo sapiens), sequence (Q92731 whole entry): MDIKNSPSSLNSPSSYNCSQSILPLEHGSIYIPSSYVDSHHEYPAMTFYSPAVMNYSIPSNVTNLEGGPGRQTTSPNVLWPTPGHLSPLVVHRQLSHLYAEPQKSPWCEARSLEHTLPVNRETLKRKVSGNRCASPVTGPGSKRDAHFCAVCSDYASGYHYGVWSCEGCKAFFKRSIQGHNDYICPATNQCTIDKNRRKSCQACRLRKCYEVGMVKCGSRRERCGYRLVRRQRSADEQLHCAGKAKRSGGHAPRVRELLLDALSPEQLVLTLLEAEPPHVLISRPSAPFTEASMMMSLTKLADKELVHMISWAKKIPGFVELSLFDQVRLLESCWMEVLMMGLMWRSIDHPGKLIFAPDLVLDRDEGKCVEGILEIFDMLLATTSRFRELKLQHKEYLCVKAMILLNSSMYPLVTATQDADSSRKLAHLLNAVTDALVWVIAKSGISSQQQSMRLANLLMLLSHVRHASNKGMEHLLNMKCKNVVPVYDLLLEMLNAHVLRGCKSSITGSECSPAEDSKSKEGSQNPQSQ
SMILES,Activity (MCF7 [1]),Activity (MCF7 [2]),Activity (MCF7 [3]),Activity (MCF7 [4]),Activity (MCF7 [5]),relative binding affinity (RBA) [6],relative binding affinity (RBA) [7],Ratio (Homo sapiens),Activity (MCF7 [8]),Activity (MCF7 [9]),Activity [10],Activity (MCF7 [11]),Activity (MCF7 [12]),Activity [13],Activity (MCF7 [14]),Activity [15]
C[C@]12CC[C@@H]3c4ccc(O)cc4C[C@@H](CCCCCCCCC[S+]([O-])CCCC(F)(F)C(F)(F)F)[C@H]3[C@@H]1CC[C@@H]2O (stereo partly drawn),Active,Active,Active,Active,Active,,,,,,,,,,,
O=C(O)C/C=C/c1ccc(C(=C2C3CCCC2CCC3)c2ccc(O)cc2)cc1,,,,,,9,23.1,2.6,,,,,,,,
COP(=O)(O)/C=C/c1ccc(C(=C2C3CCCC2CCC3)c2ccc(O)cc2)cc1,,,,,,7.5,7.7,1,,,,,,,,
Oc1ccc(C(=C2CCCCC2)c2ccc(O)cc2)cc1,,,,,,68,334,,,,,,,,,
O=C(O)CCCCCCCCCCOc1ccc(C(=C2C3CCCC2CCC3)c2ccc(O)cc2)cc1,inactive,inactive,inactive,inactive,inactive,,,,,,,,,,,
O=C(O)/C=C/c1ccc(C(=C2C3CCCC2CCC3)c2ccc(O)cc2)cc1,inactive,inactive,Active,inactive,inactive,,,,Active,Active,Active,Active,Active,Active,Active,Active
O=C(O)CCC/C=C/c1ccc(C(=C2C3CCCC2CCC3)c2ccc(O)cc2)cc1,,,,,,38.5,62.8,1.6,,,,,,,,
CCC(=C(c1ccc(O)cc1)c1ccc(/C=C/C(=O)O)cc1)c1ccccc1,inactive,inactive,Active,inactive,inactive,,,,Active,Active,Active,Active,Active,Active,Active,Active
O=C(O)CCCC/C=C/c1ccc(C(=C2C3CCCC2CCC3)c2ccc(O)cc2)cc1,inactive,inactive,inactive,inactive,inactive,87.4,81.1,0.93,,,,,,,,
O=C(O)CC/C=C/c1ccc(C(=C2C3CCCC2CCC3)c2ccc(O)cc2)cc1,,,,,,13.1,24.6,1.9,,,,,,,,
O=C(O)/C=C/c1ccc(C(=C2CCCCC2)c2ccc(O)cc2)cc1,inactive,inactive,inactive,inactive,inactive,,,,Active,Active,,Active,Active,,Active,
